# Where two headings read alike, the source gives them in different places. Marks after values point to notes of the source that are not given here.
# Key:
# COX‐1 = target: T1, COX‐1 (Canis lupus familiaris, UniProt Q8HZR1); type: cell-based, dog; conditions: Hill equation fit of TXB2 formation; mean of six dogs
# T1 sequence (Q8HZR1 28-603): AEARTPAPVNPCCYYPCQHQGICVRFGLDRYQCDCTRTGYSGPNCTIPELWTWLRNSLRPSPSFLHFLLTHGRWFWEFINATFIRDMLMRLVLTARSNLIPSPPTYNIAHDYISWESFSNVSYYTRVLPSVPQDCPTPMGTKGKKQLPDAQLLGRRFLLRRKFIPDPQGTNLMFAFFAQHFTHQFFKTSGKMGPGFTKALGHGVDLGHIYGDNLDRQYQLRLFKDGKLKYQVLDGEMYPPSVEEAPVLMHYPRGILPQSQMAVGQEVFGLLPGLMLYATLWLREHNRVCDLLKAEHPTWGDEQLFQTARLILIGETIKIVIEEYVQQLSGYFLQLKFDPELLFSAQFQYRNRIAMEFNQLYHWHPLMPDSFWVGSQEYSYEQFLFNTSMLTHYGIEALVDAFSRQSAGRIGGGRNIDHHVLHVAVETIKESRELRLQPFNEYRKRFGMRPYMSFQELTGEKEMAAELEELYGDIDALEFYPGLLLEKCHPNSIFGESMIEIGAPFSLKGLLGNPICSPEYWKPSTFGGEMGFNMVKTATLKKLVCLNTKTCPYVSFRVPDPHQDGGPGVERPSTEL
# Method in brief: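 Whole blood from six male Beagles was drawn without anticoagulant and used at once. Duplicate incubations received test compound at final 500, 300, 100, 30, 10, 3, 1 or 0 µM (0.4% v/v DMSO) plus PBS, for 1 h at ca 37°C with gentle shaking. Serum TXB2 was measured by ELISA (1:3000, 412 nm). Per-dog 4-parameter Hill fits gave IC50 and gamma, and IC20/IC80 were calculated from these.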
# COX‐2 = target: T2, COX‐2 (Canis lupus familiaris, UniProt Q8SPQ9); type: cell-based, dog
# T2 sequence (Q8SPQ9 18-604): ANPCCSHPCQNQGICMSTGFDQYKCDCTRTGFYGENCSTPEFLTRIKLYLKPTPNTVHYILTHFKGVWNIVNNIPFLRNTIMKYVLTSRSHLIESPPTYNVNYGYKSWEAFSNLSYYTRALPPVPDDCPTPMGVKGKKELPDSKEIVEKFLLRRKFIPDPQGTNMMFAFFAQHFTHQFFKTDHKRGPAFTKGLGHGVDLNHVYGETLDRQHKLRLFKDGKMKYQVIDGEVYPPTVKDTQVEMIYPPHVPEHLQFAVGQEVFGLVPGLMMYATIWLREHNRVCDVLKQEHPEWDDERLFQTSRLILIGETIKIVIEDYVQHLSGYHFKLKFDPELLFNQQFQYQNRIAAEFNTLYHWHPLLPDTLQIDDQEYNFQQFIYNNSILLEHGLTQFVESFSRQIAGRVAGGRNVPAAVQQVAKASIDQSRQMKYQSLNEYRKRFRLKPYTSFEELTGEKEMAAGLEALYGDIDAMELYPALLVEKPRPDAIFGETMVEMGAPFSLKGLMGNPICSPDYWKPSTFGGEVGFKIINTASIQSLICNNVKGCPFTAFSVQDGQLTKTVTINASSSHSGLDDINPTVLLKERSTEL
# Method in brief: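 Citrated blood from three male and three female Beagles was held 4–6 h at ca 2–8°C. Duplicates received test compound at final 100, 30, 10, 3, 1, 0.3, 0.1 or 0 µM (one enantiomer max 30 µM; 0.4% DMSO) with LPS 1 µg/ml final, for 24 h at ca 37°C with orbital agitation. Plasma PGE2 was measured by ELISA (1:1000). Per-dog Hill fits gave IC50 and gamma; IC20/IC80 were derived.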
# COX‐1/COX‐2 [1] = assay: Selectivity for COX‐2 inhibition; type: cell-based; conditions: dog whole blood, not corrected for blood cell partitioning
# Method in brief: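 Selectivity was the quotient of mean IC50 values (six Beagles each) from two canine whole blood assays. One was clotting-induced TXB2 (COX-1; unanticoagulated blood, 1 h, ca 37°C). The other was LPS-induced PGE2 (COX-2; citrated blood, 1 µg/ml LPS, 24 h). Both were read by ELISA and Hill-fitted. IC50 ratios were tested by paired t test, and compounds by one-way ANOVA/Tukey.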
# [2] = tested on: PGE2 formation in gastric mucosa; conditions: rat carrageenan model, dose of 40 mg/kg; ref Iñiguez et al. (2010); cited from earlier work
# COX‐1/COX‐2 [3] = conditions: cited from earlier work
# [4] = ref King et al., 2010, McCann et al., 2004
# [5] = whole blood concentration, not corrected for blood cell partitioning
smiles,measurement,setting,value
NS(=O)(=O)c1ccc(N2N=C(C(F)(F)F)C[C@H]2c2ccc(F)cc2F)cc1 [(S)‐(‐)‐Enflicoxib],"Gamma (sigmoidicity factor), COX‐1",COX‐1,1.8
same,"Gamma (sigmoidicity factor), COX‐2","COX‐2; Hill equation fit of PGE2 formation, mean of six dogs",2.7
same,Ratio IC50 (COX‐1/COX‐2),COX‐1/COX‐2 [1],3.77‡
same,inhibition of PGE2 formation in gastric mucosa,[2],18%
CC(C(=O)O)c1ccc2c(c1)[nH]c1ccc(Cl)cc12 (stereo not shown) [carprofen],COX‐2 selectivity ratio,"COX‐1/COX‐2 [3]; ref Briedeau et al., 2001",~6.5
CC1(C)OC(=O)C(OCC2CC2)=C1c1ccc(S(C)(=O)=O)cc1 [firocoxib],COX‐2 selectivity ratio,COX‐1/COX‐2 [3]; [4],384
CCc1ccc(Nc2c(F)c(F)cc(F)c2F)c(CC(=O)O)c1 [robenacoxib],COX‐2 selectivity ratio,COX‐1/COX‐2 [3]; [4],129
COc1ccc(-c2cc(C(F)F)nn2-c2ccc(S(N)(=O)=O)cc2)cc1F [deracoxib],COX‐2 selectivity ratio,COX‐1/COX‐2 [3]; [4],48.5
NS(=O)(=O)c1ccc(N2N=C(C(F)(F)F)C[C@@H]2c2ccc(F)cc2F)cc1 [(R)‐(+)‐Enflicoxib],IC50 for COX‐2 inhibition expressed as blood level,COX‐2; [5],> 12 µg/mL
same,IC80 for COX‐2 inhibition expressed as blood level,COX‐2; [5],> 12 µg/mL

# Reference: article PMC9306928 (Journal of Veterinary Pharmacology and Therapeutics, 2022)
